From ChEMBL document CHEMBL3758168, “Hybrid triazoles: Design and synthesis as potential dual inhibitor of growth and efflux inhibition in tuberculosis” (Eur J Med Chem, 2016)
Converted amounts (≈) assume the structure as drawn.

Experiments:
[1] = test system: Mycobacterium tuberculosis; test: Antibacterial activity against Mycobacterium tuberculosis H37Rv ATCC 27294T assessed as amikacin MIC at 64 ug/ml after 7 days by microdilution checkerboard assay; assay type: functional; conditions: 168 h
Procedure, shortened: (§1)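 Two-dimensional checkerboard in H37Rv at 10^5 CFU/ml in MB7H9/OADC. Partner drug (amikacin, EtBr, isoniazid, ofloxacin or rifampin) two-fold serially diluted across columns 3-11. Test compound two-fold serially diluted down rows 2-6. Plates incubated 7 days at 37 °C, then MTT added overnight. […] Run in triplicate.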

[2] = test system: Mycobacterium tuberculosis; test: Antibacterial activity against Mycobacterium tuberculosis H37Rv ATCC 27294T assessed as ethidium bromide MIC at 16 ug/ml after 7 days by microdilution checkerboard assay; assay type: functional; conditions: 168 h; procedure, shortened: as §1
[3] = test system: Mycobacterium tuberculosis; test: Antibacterial activity against Mycobacterium tuberculosis H37Rv ATCC 27294T assessed as ethidium bromide MIC at 2 ug/ml after 7 days by microdilution checkerboard assay; assay type: functional; conditions: 168 h; procedure, shortened: as §1
[4] = test system: Mycobacterium tuberculosis; test: Antibacterial activity against Mycobacterium tuberculosis H37Rv ATCC 27294T assessed as amikacin MIC at 2 ug/ml after 7 days by microdilution checkerboard assay; assay type: functional; conditions: 168 h; procedure, shortened: as §1
[5] = test system: Mycobacterium tuberculosis; test: Antibacterial activity against Mycobacterium tuberculosis H37Rv ATCC 27294T assessed as amikacin MIC at 4 ug/ml after 7 days by microdilution checkerboard assay; assay type: functional; conditions: 168 h; procedure, shortened: as §1
[6] = test system: Mycobacterium tuberculosis; test: Antibacterial activity against Mycobacterium tuberculosis H37Rv ATCC 27294T assessed as isoniazid MIC at 32 ug/ml after 7 days by microdilution checkerboard assay; assay type: functional; conditions: 168 h; procedure, shortened: as §1
[7] = test system: Mycobacterium tuberculosis; test: Modulation factor, ratio of refampin MIC to compound MIC for Mycobacterium tuberculosis H37Rv ATCC 27294T at 128 ug/ml in presence of refampin; assay type: functional
[8] = test system: Mycobacterium tuberculosis; test: Antibacterial activity against Mycobacterium tuberculosis H37Rv ATCC 27294T assessed as ethidium bromide MIC at 4 ug/ml after 7 days by microdilution checkerboard assay; assay type: functional; conditions: 168 h; procedure, shortened: as §1
[9] = test system: Mycobacterium tuberculosis; test: Antibacterial activity against Mycobacterium tuberculosis H37Rv ATCC 27294T assessed as amikacin MIC at 128 ug/ml after 7 days by microdilution checkerboard assay; assay type: functional; conditions: 168 h; procedure, shortened: as §1
[10] = test system: Mycobacterium tuberculosis; test: Antibacterial activity against Mycobacterium tuberculosis H37Rv ATCC 27294T assessed as isoniazid MIC at 64 ug/ml after 7 days by microdilution checkerboard assay; assay type: functional; conditions: 168 h; procedure, shortened: as §1
[11] = test system: Mycobacterium tuberculosis; test: Modulation factor, ratio of amikacin MIC to compound MIC for Mycobacterium tuberculosis H37Rv ATCC 27294T at 128 ug/ml in presence of amikacin; assay type: functional
[12] = test system: Mycobacterium tuberculosis; test: Antibacterial activity against Mycobacterium tuberculosis H37Rv ATCC 27294T assessed as isoniazid MIC at 16 ug/ml after 7 days by microdilution checkerboard assay; assay type: functional; conditions: 168 h; procedure, shortened: as §1
[13] = test system: Mycobacterium tuberculosis; test: Antibacterial activity against Mycobacterium tuberculosis H37Rv ATCC 27294T assessed as ethidium bromide MIC at 32 ug/ml after 7 days by microdilution checkerboard assay; assay type: functional; conditions: 168 h; procedure, shortened: as §1
[14] = test system: Mycobacterium tuberculosis; test: Antibacterial activity against Mycobacterium tuberculosis H37Rv ATCC 27294T assessed as rifampin MIC at 16 ug/ml after 7 days by microdilution checkerboard assay; assay type: functional; conditions: 168 h
Procedure, shortened: (§2)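 M. tuberculosis H37Rv grown in MB7H9 + 10% OADC at 37 °C to OD600 0.8; plates inoculated at 10^5 CFU/ml. Rifampicin two-fold serially diluted across columns, test compound two-fold diluted down rows (two-dimensional checkerboard). Sealed, 37 °C for seven days, then MTT added and incubated overnight. MIC read as no colour change. Triplicate.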

[15] = test system: Mycobacterium tuberculosis; test: Antibacterial activity against Mycobacterium tuberculosis H37Rv ATCC 27294T assessed as isoniazid MIC at 128 ug/ml after 7 days by microdilution checkerboard assay; assay type: functional; conditions: 168 h; procedure, shortened: as §1
[16] = test system: Mycolicibacterium smegmatis; test: Anti-tubercular activity against Mycobacterium smegmatis MC2 155 ATCC 700084 after 3 days by microdilution method; assay type: functional; conditions: MC2 155 ATCC 700084, 72 h
Procedure, shortened: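 M. smegmatis mc2155 grown in MB7H9 + 10% OADC at 37 °C with shaking to OD600 0.8. Inoculum set to 0.5 McFarland, diluted 1:100, and mixed 1:1 with two-fold serial dilutions in MB7H9. Plates incubated 3 days at 37 °C with growth and sterility controls. MIC taken as the lowest concentration with no visible growth.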

[17] = test system: Mycobacterium tuberculosis; test: Antibacterial activity against Mycobacterium tuberculosis H37Rv ATCC 27294T assessed as rifampin MIC at 32 ug/ml after 7 days by microdilution checkerboard assay; assay type: functional; conditions: 168 h; procedure, shortened: as §2
[18] = test system: Mycobacterium tuberculosis; test: Antibacterial activity against Mycobacterium tuberculosis H37Rv ATCC 27294T assessed as ofloxacin MIC at 4 ug/ml after 7 days by microdilution checkerboard assay; assay type: functional; conditions: 168 h; procedure, shortened: as §1
[19] = Cytotoxicity against human MDM assessed as cell viability after 3 days by Alamar blue dye-based fluorocytometric analysis relative to control; conditions: 72 h
[20] = test system: Mycobacterium tuberculosis; test: Antibacterial activity against Mycobacterium tuberculosis H37Rv ATCC 27294T assessed as ofloxacin MIC at 128 ug/ml after 7 days by microdilution checkerboard assay; assay type: functional; conditions: 168 h; procedure, shortened: as §1
[21] = test system: Mycobacterium tuberculosis; test: Antibacterial activity against Mycobacterium tuberculosis H37Rv ATCC 27294T assessed as ethidium bromide MIC at 64 ug/ml after 7 days by microdilution checkerboard assay; assay type: functional; conditions: 168 h; procedure, shortened: as §1
[22] = test system: Mycobacterium tuberculosis; test: Antibacterial activity against Mycobacterium tuberculosis H37Rv ATCC 27294T assessed as amikacin MIC at 16 ug/ml after 7 days by microdilution checkerboard assay; assay type: functional; conditions: 168 h; procedure, shortened: as §1
[23] = test system: Mycobacterium tuberculosis; test: Antibacterial activity against Mycobacterium tuberculosis H37Rv ATCC 27294T assessed as isoniazid MIC at 4 ug/ml after 7 days by microdilution checkerboard; assay type: functional; conditions: 168 h; procedure, shortened: as §1
[24] = test system: Mycobacterium tuberculosis; test: Anti-tubercular activity against Mycobacterium tuberculosis H37Rv ATCC 27294T after 7 days by mircodilution method; assay type: functional; conditions: 168 h
Procedure, shortened: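 H37Rv grown static in MB7H9 + 10% OADC at 37 °C to OD600 0.8, then diluted to about 10^5 cells/ml. Mixed 1:1 with two-fold serial dilutions in MB7H9/OADC and incubated 7 days at 37 °C. MTT added to final 2.5% and plates incubated overnight. MIC is the lowest concentration with no colour change. Run in triplicate.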

[25] = test system: Mycobacterium tuberculosis; test: Antibacterial activity against Mycobacterium tuberculosis H37Rv ATCC 27294T assessed as rifampin MIC at 128 ug/ml after 7 days by microdilution checkerboard assay; assay type: functional; conditions: 168 h; procedure, shortened: as §2
[26] = test system: Mycobacterium tuberculosis; test: Antibacterial activity against Mycobacterium tuberculosis H37Rv ATCC 27294T assessed as ethidium bromide MIC at 8 ug/ml after 7 days by microdilution checkerboard assay; assay type: functional; conditions: 168 h; procedure, shortened: as §1
[27] = test system: Mycobacterium tuberculosis; test: Antibacterial activity against Mycobacterium tuberculosis H37Rv ATCC 27294T assessed as amikacin MIC at 32 ug/ml after 7 days by microdilution checkerboard assay; assay type: functional; conditions: 168 h; procedure, shortened: as §1
[28] = Ratio of compound IC50 to thioridazine IC50 for human MDM; assay type: ADME; conditions: read-out: Ratio IC50
[29] = test system: Mycobacterium tuberculosis; test: Antibacterial activity against Mycobacterium tuberculosis H37Rv ATCC 27294T assessed as rifampin MIC at 2 ug/ml after 7 days by microdilution checkerboard assay; assay type: functional; conditions: 168 h; procedure, shortened: as §2
[30] = test system: Mycobacterium tuberculosis; test: Antibacterial activity against Mycobacterium tuberculosis H37Rv ATCC 27294T assessed as ofloxacin MIC at 8 ug/ml after 7 days by microdilution checkerboard assay; assay type: functional; conditions: 168 h; procedure, shortened: as §1
[31] = test system: Mycobacterium tuberculosis; test: Antibacterial activity against Mycobacterium tuberculosis H37Rv ATCC 27294T assessed as rifampin MIC at 64 ug/ml after 7 days by microdilution checkerboard assay; assay type: functional; conditions: 168 h; procedure, shortened: as §2

`CCCSc1nnc(COc2ccccc2C2=NOC(c3ccc(Cl)cc3Cl)C2)n1NC(=O)CCl` (stereo unspecified) gave an MIC [1] of 1 µg/mL, an MIC [2] of 12.5 µg/mL and an MIC [3] of 12.5 µg/mL. It also gave an MIC [4] of 1 µg/mL, an MIC [5] of 1 µg/mL and an MIC [6] of 0.1 µg/mL. For the same molecule, the Ratio [7] was 64, the MIC [8] was 12.5 µg/mL and the MIC [9] was 0.125 µg/mL. The MIC [10] was 0.1 µg/mL, the Ratio [11] was 16 and the MIC [12] was 0.1 µg/mL. For the same molecule, the MIC [13] was 12.5 µg/mL, the MIC [14] was 0.5 µg/mL and the MIC [15] was 0.00156 µg/mL. The MIC [16] was 4 µg/mL (≈ 7.21 µM), the MIC [17] was 0.5 µg/mL and the MIC [18] was 2 µg/mL. It also gave an IC50 [19] of 28.7 µg/mL (≈ 51.7 µM), an MIC [20] of 0.625 µg/mL and an MIC [21] of 6.25 µg/mL. The MIC [22] was 1 µg/mL, the MIC [23] was 0.1 µg/mL and the MIC [24] was 64 µg/mL (≈ 115 µM). It also gave an MIC [25] of 0.0156 µg/mL, an MIC [26] of 12.5 µg/mL and an MIC [27] of 1 µg/mL. For the same molecule, the selectivity ratio [28] was 3, the MIC [29] was 0.5 µg/mL and the MIC [30] was 1 µg/mL. It also gave an MIC [31] of 0.25 µg/mL.
